# Measurements gathered from unrelated publications.
# Lines come from different studies, so protocols differ.
# Matrix: plasma
Structure (SMILES),species,route,dose,notes,AUC(0-t)
COc1cc(N2CCC(N3CCN(C)CC3)CC2)ccc1Nc1ncnc(Nc2ccccc2S(=O)(=O)C(C)C)n1,human,oral,75 mg,"multiple doses, patients",3810 ng·h/mL
C[C@@]1(c2cc(NC(=O)c3ccc(C#N)cn3)ccc2F)C=CSC(N)=N1,human,oral,90 mg,single dose,8800 ng·h/mL
CO[C@@H]1[C@H](OC(=O)N2CC(CCN3CCOCC3)C2)CC[C@]2(CO2)[C@H]1[C@@]1(C)O[C@@H]1CC=C(C)C,human,subcutaneous,3.6 mg,"single dose, healthy volunteers",10.4 ng·h/mL
OC[C@H]1O[C@@H](c2ccc(Cl)c(Cc3ccc(O[C@H]4CCOC4)cc3)c2)[C@H](O)[C@@H](O)[C@@H]1O,human,oral,25 mg,single dose,4.31 µM·h
CC(C)n1cc(C#N)c2cc(-n3cc(C(=O)O)cn3)ccc21,human,oral,100 mg,"single dose, fasted, healthy volunteers",19400 ng·h/mL
FC(F)(F)c1ccc(CNc2ccc(Cc3c[nH]c4ncc(Cl)cc34)cn2)cn1,human,oral,600 mg,"multiple doses, patients",13300 ng·h/mL
COCCOc1cnc2ccn([C@H](C)c3nnc4c(F)cc(-c5cnn(C)c5)cn34)c(=O)c2c1,human,oral,50 mg,"multiple doses, once daily, patients",6940 ng·h/mL
CO[C@H]1CC[C@H](N2C(=O)CNc3ncc(-c4ccc(C(C)(C)O)nc4)nc32)CC1,human,oral,45 mg,patients,1500 ng·h/mL
COc1ccc([C@@H]2CN(C(=O)[C@@H](O)CO)C[C@@]2(C)[C@@H](C)O)cc1OC1CN(c2ccc(C)cn2)C1,human,oral,30 mg,"single dose, healthy volunteers",5620 ng·h/mL
CC(C)(O)c1ccccc1-c1ccc2[nH]c(/C=C/c3ccc(C(F)(F)F)cc3)nc2c1,male human,oral,120 mg,"single dose, fasted",2820 ng·h/mL
CCCCC1=NC2(CCCC2)C(=O)N1Cc1ccc(-c2ccccc2S(=O)(=O)Nc2noc(C)c2C)c(COCC)c1,human,oral,800 mg,"single dose, fasted, healthy volunteers",138000 ng·h/mL
Cc1nc(NC(=O)N2CCC[C@H]2C(N)=O)sc1-c1ccnc(C(C)(C)C(F)(F)F)c1,human,oral,400 mg,patients,40700 ng·h/mL
